Results collected from several papers.
Compare with care: the assays were run in different laboratories.
CDK4: Cyclin-dependent kinase 4 (CDK4, Homo sapiens, UniProt P11802)
REN: Renin (REN, Homo sapiens, UniProt P00797)
Maoa: Amine oxidase [flavin-containing] A (Maoa, Rattus norvegicus, UniProt P21396)

`CCOC(=O)[C@H]1Cc2c(cc([N+](=O)[O-])cc2[N+](=O)[O-])[C@@H](O)[C@@]12C(=O)Nc1ccc(F)cc12` gave an inhibition of 53.9% (CDK4; cell-free assay, inhibitor, TR-FRET; 1 µM).
`c1ccc(C(NCCNC(c2ccccc2)c2ccccc2)c2ccccc2)cc1` gave an inhibition of 30% (REN; enzyme activity, inhibitor; 10 µM).
The inhibition of `Cc1ncc(C)n2nc(/C=C/c3nc(N4CCCC4)cc(N4CCOCC4)n3)nc12` is reported as 2% (Maoa; ligand displacement; 10 µM).
`C#Cc1n[nH]c2c(-c3cn(C(C)c4ccccn4)c(=O)[nH]c3=O)cc(F)cc12` (stereo not shown) gave an inhibition of 4% (Ephrin type-A receptor 5 (EPHA5, Homo sapiens, UniProt P54756); enzyme activity, inhibitor; 1 µM).
The inhibition of `CCOC(=O)[C@H]1Cc2c(cc([N+](=O)[O-])cc2[N+](=O)[O-])[C@@H](O)[C@@]12C(=O)Nc1ccc(Cl)cc12` is reported as 70.2% (CDK4; cell-free assay, inhibitor, TR-FRET; 1 µM).
With `Cn1cc(-c2cc(F)cc(N3CCn4c(cc5c4CCCC5)C3=O)c2CO)cc(Nc2ccc(N3CCN(C4COC4)CC3)cn2)c1=O` the inhibition was 13% (Serine/threonine-protein kinase 3 (STK3, Homo sapiens, UniProt Q13188); enzyme activity, inhibitor; 0.1 µM).
The inhibition of `CCOC(=O)[C@H]1Cc2c(cc([N+](=O)[O-])cc2[N+](=O)[O-])[C@H](O)[C@]12C(=O)Nc1ccc(C)cc12` is reported as 27.1% (CDK4; cell-free assay, inhibitor, TR-FRET; 1 µM).
With `COc1cc(Nc2ncc(F)c(Nc3ccc4c(n3)NC(=O)C(C)(C)O4)n2)cc(OC)c1OC` the inhibition was 95% (Cyclin-G-associated kinase (GAK, Homo sapiens, UniProt O14976); binding; 10 µM).
For `COCCCOc1cc(C[C@@H](C[C@H](N)[C@@H](O)C[C@H](C(=O)NCC(C)(C)C(N)=O)C(C)C)C(C)C)ccc1OC`, the inhibition was 11% (REN; enzyme activity, inhibitor; 1 nM).
`Clc1ccc2c(C3CCN(CCc4c[nH]c5ccccc45)CC3)c[nH]c2c1` has an inhibition of 15% (Maoa; ligand displacement, radioligand; 10 µM).
With `CCOC(=O)c1ccc(OC(=O)CCCCCNC(=N)N)cc1` the inhibition was 0% (REN; enzyme activity, inhibitor; 10 µM).
With `CCOC(=O)[C@H]1Cc2c(cc([N+](=O)[O-])cc2[N+](=O)[O-])[C@@H](O)[C@@]12C(=O)Nc1cccc(Br)c12` the inhibition was 45.6% (CDK4; cell-free assay, inhibitor, TR-FRET; 1 µM).
For `CC(C)C[C@H](NC(=O)[C@H](Cc1ccccc1)NC(=O)c1cnccn1)B(O)O`, the inhibition was 53% (Chymotrypsinogen A (Bos taurus, UniProt P00766); enzyme activity, inhibitor; 33 µM).
